Assay results of several laboratories.
Target: Tyrosine-protein kinase Yes (YES1, Homo sapiens, UniProt P07947)

| Compound | test | conditions | remaining binding |
| --- | --- | --- | --- |
| CN1CCN(c2ccc(Nc3nccc(-c4ccccc4)n3)cc2C(F)(F)F)CC1 | binding | 10 µM | 56% |
| COc1ccc2cc(OCC3(C(=O)O)CN(C(=O)c4ccc(F)cc4)C3)ccc2c1 | cell-free assay, competition with immobilised ligand | 1 µM | 100% |
| C=CC(=O)N1CCC(C(=O)NCC(=O)N2CCN(c3nc(-c4cnc(N)nc4C(F)F)nc(N4CCOCC4)n3)CC2)CC1 | binding, competition with immobilised ligand | 1 µM | 97% |
| Cc1ccc(-n2nc(C(C)(C)C)cc2NC(=O)Nc2ccc(-n3c(N)c(C(N)=O)c4nc5ccc(NCCCN)cc5nc43)cc2)cc1 | cell-free assay, competition with immobilised ligand | 1 µM | 1.9% |
| CC(=O)Nc1c(C(C)=O)c(=O)n(C)c2nc(-c3ccc(Cl)cc3Cl)c(-c3ccc(Cl)cc3)cc12 | cell-free assay, competition with immobilised ligand | 1 µM | 100% |
| CN(C)c1ncc(F)c(-c2cnn3ncccc23)n1 | binding | 1 µM | 78% |
| CN(C)c1ncnc(-c2ccc3nc(Nc4cc(CN5CCN(C(=O)CC(F)(F)F)CC5)ccn4)[nH]c3c2)c1Cl | cell-free assay, competition with immobilised ligand | 1 µM | 76% |
| CN(C)c1nccc(-c2cnc3ncccn23)n1 | binding | 1 µM | 88% |
| CN(c1ccnc(CNc2nc(Nc3ccc4c(c3)CC(=O)N4)ncc2C(F)(F)F)n1)S(C)(=O)=O | cell-free assay, competition with immobilised ligand | 1 µM | 77% |
| C[C@H]1CCN(c2nccc(-c3cnn4ncccc34)n2)C1 | binding | 1 µM | 94% |
| O=C(N[C@H]1CCCCC/C=C\C2C[C@@]2(C(=O)O)NC(=O)[C@@H]2C[C@@H](Oc3ccncc3)CN2C1=O)OC1CCCC1 (stereo partly shown) | binding, competition with immobilised ligand | 1 µM | 100% |
| COc1cnc(Nc2cccc(S(N)(=O)=O)c2)nc1N1CCN(c2ccccc2)C(=O)C1 | binding, competition with immobilised ligand | 1 µM | 100% |
| CC(=O)N1CCC(c2ccc(C(=O)NC(=N)N)cc2C(F)(F)F)CC1 | cell-free assay, competition with immobilised ligand | 1 µM | 98% |
| O=C(c1ccc(Nc2nccc(-c3cc4ccccc4s3)n2)cc1)N1CCC(N2CCCC2)CC1 | binding, competition with immobilised ligand | 1 µM | 93% |
| O=C(NCC1CCOCC1)c1n[nH]cc1NC(=O)c1c(F)cccc1F | binding, competition with immobilised ligand | 1 µM | 99% |
| Cc1cnn2ncc(-c3ccnc(N(C)C)n3)c2c1 | binding | 1 µM | 100% |
| C[C@@H](c1ccc(-n2cnc3c(N)ncnc32)cc1)N1CCc2nn(C)c(Cc3ccccc3)c2C1=O | binding, competition with immobilised ligand | 0.1 µM | 74% |
| CC1CCCN1c1nccc(-c2cnn3ncccc23)n1 (stereo not shown) | binding | 1 µM | 89% |
| COc1cnc(Nc2cccc(S(N)(=O)=O)c2)nc1N1CCN(c2ccccc2)CC1 | binding, competition with immobilised ligand | 1 µM | 89% |
| N[C@@H]1CCN(c2nccc(-c3cnn4ncccc34)n2)C1 | binding | 1 µM | 100% |
| O=C(NCCCN1CCOCC1)c1ccc(Nc2ncc(Cl)c(-c3ccc(Cl)s3)n2)cc1 | binding, competition with immobilised ligand | 1 µM | 76% |
| CSc1cccnc1N1CCN(Cc2nc3ccccc3[nH]2)CC1 | cell-free assay, competition with immobilised ligand | 1 µM | 100% |
| Cc1cnc(Nc2ccc(C(=O)N3CCC(N4CCCC4)CC3)cc2)nc1-c1cc2ccccc2s1 | binding, competition with immobilised ligand | 1 µM | 43% |
| O=C(NCc1ncc(C(F)(F)F)cc1Cl)c1ccc2c(c1)C1(CCS(=O)(=O)CC1)[C@H](C1CC1)N2S(=O)(=O)c1ccc(F)cc1 | cell-free assay, competition with immobilised ligand | 1 µM | 90% |
| c1cnn2ncc(-c3ccnc(N4CCC45COC5)n3)c2c1 | binding | 1 µM | 72% |
